Measured values gathered from unrelated publications.
Protocols differ between the studies behind these lines.
Target: Tyrosine-protein kinase receptor UFO (AXL, Homo sapiens, UniProt P30530)

Structure (SMILES) | observed | action | technique | cells | tested at | endpoint | value
Cc1cc(NC(=O)c2cccc3cc(-c4cccc5[nH]nc(N)c45)ccc23)ccc1F | enzyme activity | inhibitor |  |  | 0.1 µM | activity vs control | 113%
CS(=O)(=O)N1CCCC(NC(=O)[C@H](CCC2CCCCC2)NC(=O)c2ccc(CNc3ncnc4c3nnn4-c3ccccc3)cc2)C1 (some centres unmarked) | cell-free assay |  | competition with immobilised ligand |  | 0.1 µM | remaining binding | 79%
CC(C)(C)c1nc2c(s1)c1nc(N)ncc1c1ccc(NS(=O)(=O)c3c(F)cccc3F)c(F)c12 | enzyme activity | inhibitor | radiometric |  | 1 µM | remaining activity | 100%
Cc1cnc(NC2CCOCC2)nc1-n1cnc(C(=O)NC(CN)c2cc(F)cc(Cl)c2)c1 (centres unmarked) | enzyme activity | inhibitor | radiometric |  | 1 µM | remaining activity | 103%
O=C1Nc2ccc(Cl)cc2C1=Cc1cc(Cl)c(O)c(Cl)c1 | cell-free assay |  |  |  | 0.5 µM | remaining signal | 106%
CN1CC(Oc2cnc(C#N)cc2-c2ccn3nc(NC(=O)C4CC4)cc3c2)C1 | enzyme activity | inhibitor |  |  | 1 µM | inhibition | -5%
O=C(Nc1cccnn1)N1CCC(=Cc2cccc(Oc3ccc(C(F)(F)F)cn3)c2)CC1 | cell-free assay |  | competition with immobilised ligand |  | 1 µM | remaining binding | 100%
CCN1CCN(Cc2ccc(NC(=O)c3ccc(C)c(Oc4ccnc5[nH]ccc45)c3)cc2C(F)(F)F)CC1 | target engagement in cells | inhibitor | chemoproteomics | A-375 | 5 µM | inhibition | -35.7%
COc1cc2ncnc(Nc3ccc(Oc4ccccc4)cc3C)c2cc1OC | enzyme activity | inhibitor |  |  | 1 µM | inhibition | 8%
COc1cc(Nc2c(C#N)cnc3cc(OCCCN4CCN(C)CC4)c(OC)cc23)c(Cl)cc1Cl | cell-free assay |  |  |  | 0.5 µM | remaining signal | 37.6%
Cc1cc(NC(=O)c2cccc(S(F)(F)(F)(F)F)c2)cc(-n2ccn3nc(-c4cccnc4)cc23)c1 | cell-free assay |  | competition with immobilised ligand |  | 1 µM | remaining binding | 100%
O=C1NC(=O)c2cc(Nc3ccc(F)cc3)c(Nc3ccc(F)cc3)cc21 | cell-free assay |  |  |  | 0.5 µM | remaining signal | 104%
C=CC(=O)Nc1cc(Nc2nccc(Nc3cc(Cl)c(F)cc3C(C)(C)O)n2)c(OC)cc1N1CC[C@@H](N(C)C)C1 | enzyme activity | inhibitor |  |  | 1 µM | inhibition | 16%
Nc1ncnc2occ(-c3ccc(NC(=O)Nc4cc(C(F)(F)F)ccc4F)cc3)c12 | cell-free assay |  |  |  | 20 µM | remaining signal | 21%
CNC(=O)c1cc(Oc2ccc(NC(=O)Nc3ccc(Cl)c(C(F)(F)F)c3)cc2)ccn1 | enzyme activity | inhibitor |  |  | 10 µM | inhibition | 68%
CCN(CC)c1ccc(C2=NNC(=O)CC2C)cc1[N+](=O)[O-] (centres unmarked) | enzyme activity | inhibitor |  |  | 10 µM | remaining activity | 94%

Structure (SMILES) | observed | action | technique | cells | tested at | endpoint | value
COc1cc(Cl)c(C(=O)N[C@@H](CN[C@H]2CC[C@@H](N)CC2)Cc2ccc(C#N)cc2)cc1-c1ccc(CN[C@H](C)c2ccc(C)cc2)o1 | enzyme activity | inhibitor |  |  | 1 µM | remaining activity | 56%
O=C(Nc1ccc(Oc2ccc(F)cc2)cc1)N1CCc2ncccc2[C@H]1c1ccc(F)cc1 | cell-free assay |  | competition with immobilised ligand |  | 1 µM | remaining binding | 77%
Cc1[nH]c(/C=C2\C(=O)Nc3ccc(F)cc32)c(C)c1C(=O)N[C@H]1CCN(C(=O)N(C)C)C1 | enzyme activity | inhibitor |  |  | 1 µM | remaining activity | 43%
COc1ccc(C(=O)Nc2sc3c(c2C(N)=O)CCCC3)cc1OC | enzyme activity | inhibitor |  |  | 0.5 µM | remaining activity | 84.4%
CCN(CC)CCNC(=O)c1c(C)[nH]c(/C=C2\C(=O)Nc3ccc(F)cc32)c1C | enzyme activity | inhibitor |  |  | 0.3 µM | inhibition | 75%
O=C(Nc1cnn(-c2csc(C(=O)NC3COC3)c2)c1)Nc1ccccc1Cl | enzyme activity | inhibitor |  |  | 5 µM | remaining activity | 96.7%
O=c1c2ccccc2[nH]c(=S)n1CCN1CCC(=C(c2ccc(F)cc2)c2ccc(F)cc2)CC1 | enzyme activity | inhibitor |  |  | 0.5 µM | remaining activity | 91.7%
CCN(CC)CCNC(=O)c1c(C)[nH]c(/C=C2\C(=O)Nc3ccc(F)cc32)c1C | enzyme activity | inhibitor |  |  | 1 µM | remaining activity | 7%
CCC(=O)N[C@@H]1CC[C@H](C(=O)N(C)c2ccc(-c3nc4ccccc4o3)cc2)C1 | cell-free assay |  | competition with immobilised ligand |  | 1 µM | remaining binding | 100%
CNCc1ccc(-c2cc(-c3nc(-c4ccc(S(=O)(=O)C(C)C)cc4)cnc3N)on2)cc1 | enzyme activity | inhibitor |  |  | 2 µM | inhibition | 75%
CCCOc1ccc([C@H]2[C@H](C(=O)O)[C@@H](c3ccc4c(c3)OCO4)CN2CC(=O)Nc2c(CC)cccc2CC)cc1 | cell-free assay |  | competition with immobilised ligand |  | 1 µM | remaining binding | 83%
COc1cc2nccc(Oc3ccc(NC(=S)NC(=O)c4ccccc4C)cc3)c2cc1OC | enzyme activity | inhibitor |  |  | 0.5 µM | remaining activity | 80.4%
Cc1nc(Cc2cccc(C(F)(F)F)c2)sc1-c1ccc(C(N)=O)nc1 | binding |  | competition with immobilised ligand |  | 1 µM | remaining binding | 100%
O=C(O)c1ccc2c3c1cccc3c(=O)n1c3ccccc3nc21 | enzyme activity | inhibitor |  |  | 0.5 µM | remaining activity | 94.3%
Cc1c(C(=O)O)cc(-c2ccc(C3CCNCC3)cc2)c2ccc(-c3ccc(C(F)(F)F)cc3)cc12 | binding |  | competition with immobilised ligand |  | 1 µM | remaining binding | 100%
O=C(Nc1cnn(-c2csc(C(=O)NC3COC3)c2)c1)Nc1c(F)cccc1Cl | enzyme activity | inhibitor |  |  | 5 µM | remaining activity | 73%
